{
  "source": "ChEMBL document CHEMBL5032502",
  "about": "“Syntheses, Biological Evaluations, and Mechanistic Studies of Benzo[c][1,2,5]oxadiazole Derivatives as Potent PD-L1 Inhibitors with In Vivo Antitumor Activity” (J Med Chem, 2021)",
  "key": {"[1]": {"biological_target": "Programmed cell death protein 1/Programmed cell death 1 ligand 1 (Homo sapiens, UniProt Q9NZQ7)", "sequence (Q15116 whole entry)": "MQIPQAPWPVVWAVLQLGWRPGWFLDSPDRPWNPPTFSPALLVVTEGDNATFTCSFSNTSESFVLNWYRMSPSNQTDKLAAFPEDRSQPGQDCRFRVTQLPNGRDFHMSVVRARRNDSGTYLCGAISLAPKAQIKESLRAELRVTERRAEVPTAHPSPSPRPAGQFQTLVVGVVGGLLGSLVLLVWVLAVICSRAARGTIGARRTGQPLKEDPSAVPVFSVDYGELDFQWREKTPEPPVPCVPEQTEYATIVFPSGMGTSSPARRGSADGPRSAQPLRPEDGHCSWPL", "sequence (Q9NZQ7 whole entry)": "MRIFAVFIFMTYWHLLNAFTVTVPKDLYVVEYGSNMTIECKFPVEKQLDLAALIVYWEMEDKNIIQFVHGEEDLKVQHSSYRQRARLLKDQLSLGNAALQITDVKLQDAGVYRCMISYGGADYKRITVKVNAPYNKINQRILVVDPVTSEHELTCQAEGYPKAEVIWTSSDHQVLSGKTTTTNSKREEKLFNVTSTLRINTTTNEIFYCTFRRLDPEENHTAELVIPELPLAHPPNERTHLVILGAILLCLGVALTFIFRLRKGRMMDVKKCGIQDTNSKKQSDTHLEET", "assay": "Inhibition of human PD-1/PD-L1 interaction assessed as blockade activity incubated for 15 mins by HTRF assay", "type": "protein-complex assay", "summary_of_the_method": "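Tag1-PD-L1 and Tag2-PD-1 proteins preincubated with compound (0.1 nM to 10 μM, triplicate) 15 min at room temperature, then anti-Tag1-Eu³⁺/anti-Tag2-XL665 added for 2 h at room temperature. Excitation 337 nm, emission 665 and […]. Signal taken as 665/615 ratio ×10 000; IC50 fitted from inhibition rates.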"}, "[2]": {"assay": "Half life in Sprague-Dawley rat at 9 mg/kg, iv measured upto 24 hrs by LC-MS analysis", "type": "ADME, organism-based", "details": "in vivo", "summary_of_the_method": "(§1)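 Male animals fasted 12 h before dosing. Plasma levels measured by LC-MS, with the prodrug quantified as the parent acid. Mean ± SEM, n = 3.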"}, "[3]": {"assay": "Cmax in Sprague-Dawley rat at 9 mg/kg, iv measured upto 24 hrs by LC-MS analysis", "type": "ADME, organism-based", "design": "route intravenous, dose 9 mg/kg, time <=24", "details": "in vivo", "summary_of_the_method": "as §1"}, "[4]": {"assay": "Clearance in Sprague-Dawley rat at 9 mg/kg, iv measured upto 24 hrs by LC-MS analysis", "type": "ADME, organism-based", "details": "in vivo", "summary_of_the_method": "as §1"}, "[5]": {"assay": "Tmax in Sprague-Dawley rat at 45 mg/kg, po measured upto 24 hrs by LC-MS analysis", "type": "ADME, organism-based", "details": "in vivo", "summary_of_the_method": "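Male Sprague-Dawley rats or C57BL/6 mice fasted 12 h before dosing, given oral (po) or intravenous (iv) doses. Plasma levels measured by LC-MS. Parameters reported as mean ± SEM, n = 3.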"}, "[6]": {"assay": "Cmax in Sprague-Dawley rat at 45 mg/kg, po measured upto 24 hrs by LC-MS analysis", "type": "ADME, organism-based", "design": "route oral, dose 45 mg/kg, time <=24", "details": "in vivo", "summary_of_the_method": "as §1"}, "[7]": {"assay": "AUC (0 to t) in Sprague-Dawley rat at 45 mg/kg, po measured upto 24 hrs by LC-MS analysis", "type": "ADME, organism-based", "design": "route oral, dose 45 mg/kg, time <=24", "details": "in vivo", "summary_of_the_method": "as §1"}, "[8]": {"assay": "Acute toxicity in C57BL/6 mouse assessed as mortality at 2000 mg/kg, po observed for 30 days", "type": "organism-based", "details": "in vivo, 720 h, time 30 day", "summary_of_the_method": "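Healthy C57BL/6 mice got a single oral 2000 mg/kg dose. Mortality and body weight were then recorded over a 30-day observation period.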"}, "[9]": {"assay": "Subacute toxicity in C57BL/6 mouse assessed as mortality at 2000 mg/kg, po observed for 30 days", "type": "organism-based", "details": "in vivo, 720 h, time 30 day"}, "[10]": {"assay": "Toxicity in C57BL/6 mouse assessed as effect on ALT level at 2000 mg/kg, po observed for 30 days", "type": "organism-based", "details": "in vivo, 720 h, time 30 day"}, "[11]": {"assay": "Toxicity in C57BL/6 mouse assessed as effect on creatinine kinase level at 2000 mg/kg, po observed for 30 days", "type": "organism-based", "details": "in vivo, 720 h, time 30 day"}, "[12]": {"assay": "Toxicity in C57BL/6 mouse assessed as effect on BUN level at 2000 mg/kg, po observed for 30 days", "type": "organism-based", "details": "in vivo, 720 h, time 30 day"}, "B16-F10": {"test_system": "B16-F10", "assay": "Antitumor activity against mouse B16-F10 cells implanted in C57BL/6 mouse assessed as tumor weight at 15 mg/kg, po measured after 18 days (reference value: 1.76 gm)", "type": "functional", "details": "time 18 day", "summary_of_the_method": "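Female C57BL/6J mice, 8 weeks old, injected dorsally with 1 × 10⁶ B16-F10 cells in PBS. Daily oral gavage started the same day (day 1), in 0.5% CMC-Na vehicle. Tumour size and body weight recorded daily, volume = 0.5 × L × W². Sacrifice on day 18, tumours excised and weighed. TGI = (1 − Vt/Vv) × 100.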"}, "MC-38 [13]": {"test_system": "MC-38", "assay": "Antitumor activity against mouse MC38 cells implanted in C57BL/6 mouse assessed as tumor growth inhibition at 50 mg/kg, po measured after 14 days", "type": "functional", "details": "MC-38, po, 336 h, time 14 day, read-out: TGI"}, "MC-38 [14]": {"test_system": "MC-38", "assay": "Antitumor activity against mouse MC38 cells implanted in C57BL/6 mouse assessed as tumor growth inhibition at 150 mg/kg, po measured after 18 days", "type": "functional", "details": "MC-38, po, 432 h, time 18 day, read-out: TGI", "summary_of_the_method": "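Female C57BL/6J mice, 8 weeks old, injected dorsally with 1 × 10⁶ MC38 cells in PBS. At 50 mm³, randomized to CMC-Na vehicle, 50, 150 or 300 mg/kg by daily oral gavage. Tumours measured every two days, volume = 0.5 × L × W². Sacrifice after 18 days of treatment. TGI = (1 − Vt/Vv) × 100. n = 8−10.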"}, "MC-38 [15]": {"test_system": "MC-38", "assay": "Antitumor activity against PD-L1 humanized mouse MC38 cells implanted in PD-L1 humanized C57BL/6 mouse assessed as tumor growth inhibition at 25 mg/kg, po measured after 30 days", "type": "functional", "details": "MC-38, po, 720 h, time 30 day, read-out: TGI", "summary_of_the_method": "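PD-L1-humanized C57BL/6 mice given 1 × 10⁶ MC38-hPD-L1(Tg)-mPDL1(KO) cells in the right flank. Once tumours reached 50 mm³, randomized into three groups: CMC-Na vehicle, 25 or 50 mg/kg by daily oral gavage for 30 days. TGI from mean tumour volume of treated versus vehicle groups. n = 6.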"}, "MC-38 [16]": {"test_system": "MC-38", "assay": "Antitumor activity against PD-L1 humanized mouse MC38 cells implanted in PD-L1 humanized C57BL/6 mouse assessed as tumor growth inhibition at 25 mg/kg, po measured after 27 days", "type": "functional", "details": "MC-38, po, 648 h, time 27 day, read-out: TGI", "summary_of_the_method": "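Female PD-L1-humanized C57BL/6 mice, 6 weeks old, injected in the right flank with 1 × 10⁶ MC38-hPD-L1(Tg)-mPDL1(KO) cells in PBS. At 50 mm³ tumours, animals randomized to 0.5% CMC-Na vehicle or drug by daily oral gavage. Tumours measured twice weekly, volume = 0.5 × L × W². Sacrifice on day 27. TGI = (1 − Vt/Vv) × 100. n = 8.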"}, "MC-38 [17]": {"test_system": "MC-38", "assay": "Antitumor activity against mouse MC38 cells xenografted in C57BL/6 mouse assessed as increase in CD3 positive T cells at 25 mg/kg, po by flow cytometry analysis", "type": "functional, organism-based", "summary_of_the_method": "(§2)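 Tumours taken from PD-L1-humanized mice carrying MC38-hPD-L1 tumours and dosed orally at 5 or 25 mg/kg daily. Tissue digested to single cells, red cells lysed with ACK buffer, Fc blocked. Surface stain 60 min for CD45, CD3, CD4, CD8, CD335, CD11b, Ly6G, Ly6C and F4/80, with a viability dye. Intracellular FOXP3 stain after permeabilization. Mean ± SEM, n = 7−8, one-way ANOVA.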"}, "MC-38 [18]": {"test_system": "MC-38", "assay": "Antitumor activity against mouse MC38 cells xenografted in C57BL/6 mouse assessed as increase in ratio of CD8 positive T cells to CD4 positive T cells at 25 mg/kg, po by flow cytometry analysis", "type": "functional, organism-based", "summary_of_the_method": "as §2"}, "MC-38 [19]": {"test_system": "MC-38", "assay": "Antitumor activity against mouse MC38 cells xenografted in C57BL/6 mouse assessed as reduction in gMDSC cells at 25 mg/kg, po by flow cytometry analysis", "type": "functional, organism-based", "summary_of_the_method": "as §2"}, "MC-38 [20]": {"test_system": "MC-38", "assay": "Antitumor activity against mouse MC38 cells xenografted in C57BL/6 mouse assessed as change in regulatory T cells at 25 mg/kg, po by flow cytometry analysis", "type": "functional, organism-based", "summary_of_the_method": "as §2"}, "[21]": {"assay": "Half life in C57BL/6 mouse at 2 mg/kg, iv measured upto 24 hrs by LC-MS analysis", "type": "ADME, organism-based", "details": "in vivo", "summary_of_the_method": "as §1"}, "[22]": {"assay": "Clearance in C57BL/6 mouse at 2 mg/kg, iv measured upto 24 hrs by LC-MS analysis", "type": "ADME, organism-based", "details": "in vivo", "summary_of_the_method": "as §1"}, "[23]": {"assay": "Toxicity in C57BL/6 mouse assessed as body weight loss at 2000 mg/kg, po observed for 30 days", "details": "in vivo, 720 h"}},
  "note": "Active and inactive are the calls of the source. The rule behind the calls is not given here.",
  "data": [
    {"smiles": "CCOC(=O)[C@@H](CO)NCc1cc(Cl)c(OCc2cccc(-c3ccccc3)c2Br)cc1OCc1ccc2nonc2c1.Cl", "values": [
      {"measurement": "IC50", "setting": "[1]", "value": 426, "unit": "nM"},
      {"measurement": "half-life", "setting": "[2]", "value": 301, "unit": "min"},
      {"measurement": "Cmax", "setting": "[3]", "value": 13000, "unit": "ng/mL"},
      {"measurement": "clearance", "setting": "[4]", "value": 23.8, "unit": "mL/min/kg"},
      {"measurement": "Tmax", "setting": "[5]", "value": 4, "unit": "h"},
      {"measurement": "Cmax", "setting": "[6]", "value": 488, "unit": "ng/mL"},
      {"measurement": "AUC(0-t) at 24 h", "setting": "[7]", "value": 2860, "unit": "ng·h/mL"},
      {"measurement": "Activity", "setting": "[8]", "value": "Non-Toxic"},
      {"measurement": "Activity", "setting": "[9]", "value": "Non-Toxic"},
      {"measurement": "Activity", "setting": "[10]", "value": "Non-Toxic"},
      {"measurement": "Activity", "setting": "[11]", "value": "Non-Toxic"},
      {"measurement": "Activity", "setting": "[12]", "value": "Non-Toxic"},
      {"measurement": "Activity", "setting": "B16-F10", "value": 1.27, "unit": "g"},
      {"measurement": "inhibition in vivo at 50 mg/kg", "setting": "MC-38 [13]", "value": 50.9, "unit": "%"},
      {"measurement": "inhibition in vivo at 150 mg/kg", "setting": "MC-38 [14]", "value": 55.1, "unit": "%"},
      {"measurement": "inhibition in vivo at 25 mg/kg", "setting": "MC-38 [15]", "value": 44.2, "unit": "%"},
      {"measurement": "inhibition in vivo at 25 mg/kg", "setting": "MC-38 [16]", "value": 32.5, "unit": "%"},
      {"measurement": "Activity", "setting": "MC-38 [17]", "value": "Active"},
      {"measurement": "Activity", "setting": "MC-38 [18]", "value": "Active"},
      {"measurement": "Activity", "setting": "MC-38 [19]", "value": "Active"},
      {"measurement": "Activity", "setting": "MC-38 [20]", "value": "inactive"},
      {"measurement": "half-life", "setting": "[21]", "value": 123, "unit": "min"},
      {"measurement": "clearance", "setting": "[22]", "value": 28.7, "unit": "mL/min/kg"},
      {"measurement": "Activity", "setting": "[23]", "value": "Non-Toxic"}
    ]}
  ]
}
